Data set [1] deals with T1, Calcium release-activated calcium channel protein 1 (Homo sapiens, UniProt Q96D31). As to the kind of experiment: Inhibition of […] Orai1-medited store operated calcium entry in human MDA-MB-231 cells at 10 uM pretreated for 15 mins followed by BAPTA addition by PBX dye based FLIPR assay relative to control. It counts as cell-based. The method in brief: (§1)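 MDA-MB-231 cells seeded 2×10^3/well and used 3 days later. Loaded 1 h at 37 °C with 2 µM PBX calcium dye, 5% signal enhancer and 500 µM probenecid in PSS, pH 7.3. Compound pretreated 15 min at room temperature. Then 500 µM BAPTA, 10 µM CPA, and 0.5 mM CaCl2 700 s after CPA. Read-out: peak 2 height as % inhibition vs DMSO. 95% CI, n = 4.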
Target sequence in this assay (Q96D31 whole entry, looked up): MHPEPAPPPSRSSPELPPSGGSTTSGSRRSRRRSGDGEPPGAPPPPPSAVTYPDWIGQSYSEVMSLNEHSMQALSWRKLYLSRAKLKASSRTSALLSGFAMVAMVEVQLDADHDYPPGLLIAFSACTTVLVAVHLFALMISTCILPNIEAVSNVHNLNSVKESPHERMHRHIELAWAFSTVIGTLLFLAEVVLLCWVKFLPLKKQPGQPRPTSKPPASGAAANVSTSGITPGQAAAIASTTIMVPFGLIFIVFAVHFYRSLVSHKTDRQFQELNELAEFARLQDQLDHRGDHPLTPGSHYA

Data set [2] has as its target T1, Calcium release-activated calcium channel protein 1. As to the kind of experiment: Inhibition of […] Orai1-medited store operated calcium entry in human MDA-MB-231 cells at 100 uM pretreated for 15 mins followed by BAPTA addition by PBX dye based FLIPR assay relative to control. It counts as cell-based. In short, it runs like this: as §1
Target sequence in this assay (Q96D31 whole entry, looked up): as above
The next data set has as its system MDA-MB-231. As to the kind of experiment: Inhibition of endoplasmic reticulum calcium channel in human MDA-MB-231 cells assessed as reduction in endoplasmic reticulum intracellular calcium release at 100 uM pretreated for 15 mins followed by SERCA inhibitor CPA addition measured after 700 secs by PBX dye based FLIPR assay relative to control. It counts as cell-based. In short, it runs like this:
(§2)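 Same MDA-MB-231 PBX-dye FLIPR protocol: 15 min compound pretreatment at room temperature, then BAPTA (500 µM) and CPA (10 µM) to deplete ER stores. Peak 1 height after CPA addition (ER Ca2+ release) expressed as % inhibition relative to the DMSO control. Excitation 470–495 nm, emission 515–575 nm.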
Background: A change in cytosolic calcium serves as a functional read-out for many receptors and channels.

Data set [3] concerns the target T1, Calcium release-activated calcium channel protein 1. As to the kind of experiment: Inhibition of […] Orai1-medited store operated calcium entry in human MDA-MB-231 cells at 300 uM pretreated for 15 mins followed by BAPTA addition by PBX dye based FLIPR assay relative to control. It counts as cell-based. In short, it runs like this: as §1
Target sequence in this assay (Q96D31 whole entry, looked up): as above
Data set [4] has the same target. Put plainly: Inhibition of […] Orai1-medited store operated calcium entry in human MDA-MB-231 cells at 30 uM pretreated for 15 mins followed by BAPTA addition by PBX dye based FLIPR assay relative to control. It counts as cell-based. The method in brief:
as §1
Target sequence in this assay (Q96D31 whole entry, looked up): as above

Data set [5] has as its target Voltage-dependent N-type calcium channel subunit alpha-1B (Homo sapiens) (UniProt Q00975). As to the kind of experiment: Inhibition of Cav2.2 in human SH-SY5Y cells assessed as reduction in KCl/CaCl2-induced calcium flux up to 100 uM pretreated for 300 secs followed by KCl/CaCl2 addition measured in presence of nifedipine by calcium 4-dye based FLIPR assay. It counts as cell-based. In short, it runs like this:
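SH-SY5Y cells plated at 50,000/well and used 48 h later. Loaded 30 min at 37 °C/5% CO2 with Calcium 4 dye in PSS containing 1.8 mM CaCl2. Nifedipine 10 µM present. Compound added 300 s before stimulation with KCl (90 mM)/CaCl2 (5 mM). Calcium flux read on FLIPR.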

Data set [6] deals with Transient receptor potential cation channel subfamily V member 1 (Rattus norvegicus) (UniProt O35433). Put plainly: Inhibition of rat TRPV1 expressed in HEK293 cells assessed as reduction in capsaicin-induced calcium flux up to 100 uM pretreated for 300 secs followed by capsaicin addition by calcium 4-dye based FLIPR assay. It counts as cell-based. In short, it runs like this: (§3)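 HEK293 cells transfected with rat TRPV1 or rat TRPM8 plasmid using Lipofectamine 2000, plated at 10,000/well and assayed 48 h after transfection. Calcium 4 dye loaded 30 min at 37 °C in PSS with 1.8 mM CaCl2. Compound added 300 s before agonist: capsaicin 100 nM for TRPV1, menthol 100 µM for TRPM8. Fluorescence read on FLIPR.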

Data set [7] has as its target Transient receptor potential cation channel subfamily M member 8 (Rattus norvegicus) (UniProt Q8R455). As to the kind of experiment: Inhibition of rat TRPM8 expressed in HEK293 cells assessed as reduction in menthol-induced calcium flux up to 100 uM pretreated for 300 secs followed by menthol addition by calcium 4-dye based FLIPR assay. It counts as cell-based. In short, it runs like this: as §3

Data set [8] can be described thus: Solubility of the compound in alpha minimum essential medium. It counts as physicochemical.
A short description of data set [9]: Half life in human liver microsomes. It counts as ADME, microsome. On the technique in general: Microsomes from liver hold many membrane-bound enzymes, among them those of drug oxidation.
A short description of data set [10]: Lipophilicity, log P of the compound. Conditions: octanol/water. It counts as physicochemical.
Data set [11] can be described thus: Stability of the compound in M1/M0 H2O. It counts as ADME.
Another data set concerns the target hERG (KCNH2) (Homo sapiens, UniProt Q12809). Put plainly: Inhibition of human ERG at 10 uM relative to control.
Data set [12] addresses Voltage-dependent L-type calcium channel subunit alpha-1C (Homo sapiens, UniProt Q13936). Put plainly: Inhibition of Cav1.2 (unknown origin) up to 100 uM.
Data set [13] concerns the target Voltage-dependent L-type calcium channel subunit alpha-1D (Homo sapiens) (UniProt Q01668). Put plainly: Inhibition of Cav1.3 (unknown origin) up to 100 uM.
Data set [14] is described as follows: Half life in mouse liver microsomes. It counts as ADME, microsome.
The nature of data set [15]: Inhibition of […] in thapsigargin-stimulated human Jurkat T cells assessed as blockade of intracellular calcium flux by fluo-4-AM dye based FLIPR assay. It counts as cell-based.
Data set [16] is described as follows: Inhibition of endoplasmic reticulum calcium channel in human MDA-MB-231 cells assessed as reduction in endoplasmic reticulum intracellular calcium release pretreated for 15 mins followed by SERCA inhibitor CPA addition measured after 700 secs by PBX dye based FLIPR assay. It counts as cell-based. In short, it runs like this: as §2
Data set [17] deals with T1, Calcium release-activated calcium channel protein 1. Put plainly: Inhibition of […] Orai1-medited store operated calcium entry in human MDA-MB-231 cells pretreated for 15 mins followed by BAPTA addition by PBX dye based FLIPR assay. It counts as cell-based. In short, it runs like this: as §1
Target sequence in this assay (Q96D31 whole entry): as the sequence (Q96D31 whole entry, looked up) above
A short description of data set [18]: Inhibition of CRAC in human Jurkat T cells assessed as increase in TG-stimulated intracellular calcium depletion measured every 8 secs by Ca2+ dye based fluorescence assay. It counts as cell-based.
Data set [19] can be described thus: Inhibition of CRAC in rat RBL2H3 cells assessed blockade of IP3-induced calcium flux pretreated for 30 to 60 mins followed by IP3 addition by Qpatch analysis. It counts as cell-based. The following applies: RBL-2H3.

Structures are written as SMILES. pIC50: −log10 of the molar value. Values after ≈ are worked out from the molar mass of the structure shown. Active and inactive are the calls of the source. The rule behind the calls is not given here.

By inhibition is commonly meant the relative decrease from the control value, in per cent. The solubility is the concentration that dissolves in the medium under given conditions. Higher therefore signals much dissolved substance. In general, half-life refers to how long it takes for the measured level to halve. One may read the logP as the decadic logarithm of the partition coefficient of the neutral form, usually between octanol and water. As a reminder, the pIC50 is the IC50 on a negative log10 scale, so that one unit is a factor of ten.

Transient receptor potential cation channel subfamily V member 1 (Rattus norvegicus), sequence (O35433 whole entry): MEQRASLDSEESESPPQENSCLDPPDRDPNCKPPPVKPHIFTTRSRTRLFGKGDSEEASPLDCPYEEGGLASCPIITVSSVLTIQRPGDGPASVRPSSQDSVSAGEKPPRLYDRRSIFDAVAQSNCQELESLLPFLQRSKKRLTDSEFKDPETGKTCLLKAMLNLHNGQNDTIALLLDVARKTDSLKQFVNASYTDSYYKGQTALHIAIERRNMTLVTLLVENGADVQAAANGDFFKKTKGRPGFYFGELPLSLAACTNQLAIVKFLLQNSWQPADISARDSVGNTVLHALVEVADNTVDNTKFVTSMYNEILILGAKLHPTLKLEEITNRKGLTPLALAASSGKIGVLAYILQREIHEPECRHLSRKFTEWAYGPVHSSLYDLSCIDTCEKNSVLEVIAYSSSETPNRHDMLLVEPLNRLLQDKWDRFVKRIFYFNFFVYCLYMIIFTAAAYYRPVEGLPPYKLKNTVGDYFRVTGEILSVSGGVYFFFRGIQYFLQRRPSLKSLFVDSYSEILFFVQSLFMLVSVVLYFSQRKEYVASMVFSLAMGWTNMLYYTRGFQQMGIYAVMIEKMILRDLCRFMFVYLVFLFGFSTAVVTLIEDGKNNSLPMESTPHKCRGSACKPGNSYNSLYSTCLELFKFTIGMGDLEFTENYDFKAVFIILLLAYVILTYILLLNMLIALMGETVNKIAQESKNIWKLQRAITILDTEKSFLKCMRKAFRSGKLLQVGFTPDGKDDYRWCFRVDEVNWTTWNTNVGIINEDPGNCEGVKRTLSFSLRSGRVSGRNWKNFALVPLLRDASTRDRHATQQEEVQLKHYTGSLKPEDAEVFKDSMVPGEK
Voltage-dependent L-type calcium channel subunit alpha-1D (Homo sapiens), sequence (Q01668 whole entry): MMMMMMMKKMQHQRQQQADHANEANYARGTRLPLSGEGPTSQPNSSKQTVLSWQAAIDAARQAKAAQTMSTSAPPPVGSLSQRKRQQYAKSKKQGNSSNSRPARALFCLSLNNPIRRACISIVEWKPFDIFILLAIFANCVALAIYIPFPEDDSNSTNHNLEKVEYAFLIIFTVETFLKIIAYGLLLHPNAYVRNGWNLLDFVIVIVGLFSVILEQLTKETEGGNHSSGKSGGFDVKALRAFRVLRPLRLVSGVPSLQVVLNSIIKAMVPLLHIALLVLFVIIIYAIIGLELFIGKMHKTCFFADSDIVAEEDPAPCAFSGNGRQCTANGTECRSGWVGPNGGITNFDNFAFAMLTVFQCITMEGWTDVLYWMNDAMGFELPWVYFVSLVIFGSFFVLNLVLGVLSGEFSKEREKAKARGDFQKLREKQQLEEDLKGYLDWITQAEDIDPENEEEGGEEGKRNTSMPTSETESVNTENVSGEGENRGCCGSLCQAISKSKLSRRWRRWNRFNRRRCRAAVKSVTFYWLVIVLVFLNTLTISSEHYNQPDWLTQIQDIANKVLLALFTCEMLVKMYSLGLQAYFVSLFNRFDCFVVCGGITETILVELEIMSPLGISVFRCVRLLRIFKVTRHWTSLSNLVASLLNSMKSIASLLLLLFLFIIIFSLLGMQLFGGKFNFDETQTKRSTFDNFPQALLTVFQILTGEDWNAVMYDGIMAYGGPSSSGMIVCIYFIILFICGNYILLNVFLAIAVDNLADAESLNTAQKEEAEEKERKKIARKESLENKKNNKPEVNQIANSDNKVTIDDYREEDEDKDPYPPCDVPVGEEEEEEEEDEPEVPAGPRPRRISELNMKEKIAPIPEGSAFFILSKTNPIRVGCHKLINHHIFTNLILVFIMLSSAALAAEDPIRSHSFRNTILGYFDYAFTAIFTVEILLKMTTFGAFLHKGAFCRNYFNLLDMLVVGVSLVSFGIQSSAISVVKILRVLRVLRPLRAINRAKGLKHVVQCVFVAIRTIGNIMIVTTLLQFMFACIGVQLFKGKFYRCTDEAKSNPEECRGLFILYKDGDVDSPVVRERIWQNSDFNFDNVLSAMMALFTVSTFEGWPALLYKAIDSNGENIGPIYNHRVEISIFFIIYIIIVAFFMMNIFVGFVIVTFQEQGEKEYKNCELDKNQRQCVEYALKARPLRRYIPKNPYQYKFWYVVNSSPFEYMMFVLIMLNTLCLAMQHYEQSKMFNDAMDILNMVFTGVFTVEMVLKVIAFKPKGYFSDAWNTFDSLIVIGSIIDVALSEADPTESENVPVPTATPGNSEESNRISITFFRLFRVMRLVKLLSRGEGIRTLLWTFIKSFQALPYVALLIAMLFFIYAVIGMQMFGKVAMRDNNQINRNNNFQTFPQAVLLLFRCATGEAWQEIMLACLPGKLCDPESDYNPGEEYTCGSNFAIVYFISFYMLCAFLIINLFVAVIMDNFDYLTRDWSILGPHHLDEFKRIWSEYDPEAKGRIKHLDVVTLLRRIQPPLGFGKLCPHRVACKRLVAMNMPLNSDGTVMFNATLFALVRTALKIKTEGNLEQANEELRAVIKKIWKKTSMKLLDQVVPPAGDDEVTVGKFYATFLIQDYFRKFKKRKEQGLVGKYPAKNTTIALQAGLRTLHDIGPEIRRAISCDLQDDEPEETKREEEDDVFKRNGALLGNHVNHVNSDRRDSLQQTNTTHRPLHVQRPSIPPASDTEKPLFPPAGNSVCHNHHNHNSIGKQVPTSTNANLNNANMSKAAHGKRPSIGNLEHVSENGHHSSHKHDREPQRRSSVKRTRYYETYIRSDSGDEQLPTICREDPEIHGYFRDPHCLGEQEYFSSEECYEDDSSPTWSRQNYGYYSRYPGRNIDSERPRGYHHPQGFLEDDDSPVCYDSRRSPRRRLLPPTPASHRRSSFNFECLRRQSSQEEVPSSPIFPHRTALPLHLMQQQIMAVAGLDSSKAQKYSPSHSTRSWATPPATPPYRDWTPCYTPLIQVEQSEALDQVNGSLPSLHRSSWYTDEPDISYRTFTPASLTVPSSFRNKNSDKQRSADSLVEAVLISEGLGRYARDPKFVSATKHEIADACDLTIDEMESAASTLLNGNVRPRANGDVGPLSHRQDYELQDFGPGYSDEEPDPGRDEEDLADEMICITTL
hERG (KCNH2), sequence (Q12809 whole entry): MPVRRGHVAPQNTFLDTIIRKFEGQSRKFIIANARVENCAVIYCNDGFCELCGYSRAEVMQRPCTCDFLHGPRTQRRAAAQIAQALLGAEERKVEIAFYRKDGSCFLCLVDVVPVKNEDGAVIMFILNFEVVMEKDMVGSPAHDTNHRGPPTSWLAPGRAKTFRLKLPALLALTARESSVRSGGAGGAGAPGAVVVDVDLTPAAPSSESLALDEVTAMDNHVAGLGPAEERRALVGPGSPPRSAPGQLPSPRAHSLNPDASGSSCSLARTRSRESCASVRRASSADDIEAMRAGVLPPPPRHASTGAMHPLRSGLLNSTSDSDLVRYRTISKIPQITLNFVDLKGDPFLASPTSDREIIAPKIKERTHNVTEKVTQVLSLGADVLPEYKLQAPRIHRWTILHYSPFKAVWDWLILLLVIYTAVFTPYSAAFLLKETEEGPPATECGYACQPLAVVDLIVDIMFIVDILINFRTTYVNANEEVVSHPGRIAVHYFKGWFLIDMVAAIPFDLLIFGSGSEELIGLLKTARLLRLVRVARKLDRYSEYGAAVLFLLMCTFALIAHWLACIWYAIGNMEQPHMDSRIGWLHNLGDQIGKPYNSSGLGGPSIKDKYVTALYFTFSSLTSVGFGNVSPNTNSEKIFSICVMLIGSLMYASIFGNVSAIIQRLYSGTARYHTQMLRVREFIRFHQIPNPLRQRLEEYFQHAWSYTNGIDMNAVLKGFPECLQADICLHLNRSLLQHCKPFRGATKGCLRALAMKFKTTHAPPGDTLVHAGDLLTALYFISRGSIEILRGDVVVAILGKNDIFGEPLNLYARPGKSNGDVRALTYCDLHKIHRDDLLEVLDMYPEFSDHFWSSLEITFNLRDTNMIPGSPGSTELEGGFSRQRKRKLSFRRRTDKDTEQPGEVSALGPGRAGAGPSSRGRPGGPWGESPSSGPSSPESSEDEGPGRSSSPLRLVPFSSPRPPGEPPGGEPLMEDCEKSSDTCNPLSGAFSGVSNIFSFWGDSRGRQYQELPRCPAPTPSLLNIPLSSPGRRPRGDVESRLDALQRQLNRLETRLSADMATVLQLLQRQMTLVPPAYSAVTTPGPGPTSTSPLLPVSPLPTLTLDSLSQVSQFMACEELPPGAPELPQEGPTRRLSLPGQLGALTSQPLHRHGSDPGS

In the case of `COc1cccc(C2=NN(C(=O)Cc3ccccc3)C(O)(C(F)(F)F)C2)c1` (stereo not drawn), the inhibition in data set [1] is 14%; in data set [2] it was 36 to 37%; with MDA-MB-231, below 10%.
Regarding `O=C(Cc1ccccc1)N1N=C(c2ccc(N3CCOCC3)cc2)CC1(O)C(F)(F)F` (stereo not drawn), the inhibition is below 10% in data set [2], below 10% in the data set with MDA-MB-231 and 50% in [3].
For `O=C(Cc1ccccc1)N1N=C(c2ccncc2)CC1(O)C(F)(F)F` (stereo not drawn), the inhibition in data set [2] was below 10%; with MDA-MB-231, below 10%; in data set [3], 50%.
Consider `O=C(Cc1ccccc1)N1N=C(c2cccc(F)c2)CC1(O)C(F)(F)F` (stereo not drawn), for which the inhibition in [4] was 60%; in the data set with MDA-MB-231, below 10%.
In the case of `COc1cccc(C2(O)CC(C(F)(F)F)=NN2C(=O)Cc2ccccc2)c1` (stereo not drawn), the inhibition entry (in [5]; in data set [6]; in data set [7]; in the data set with MDA-MB-231; in data set [13]) was “inactive” throughout. Also, the inhibition in data set [1] is 11%; in data set [2], 37%. For the same compound, the solubility in [8] was 16.8 µg/mL (≈ 44.4 µM). Also, the figures for the half-life in data set [9] and in data set [14] were 8.2 min and 3.3 min, respectively. Also, in [10], the logP worked out at 4.4. The same compound came in with a Stability in data set [11] of 93.2%. The same compound gave an inhibition at 10 µM on hERG (KCNH2) of 9.1%. In data set [12], the “inhibition (INH)” value is on record as “Not Active”.
As for `COc1ccc(OC)c(-c2ccc(NC(=O)c3ccncc3F)cc2)c1`, in data set [15], the pIC50 was 5.85.
For `O=C(Cc1ccccc1)N1N=C(C(F)(F)F)CC1(O)c1ccccc1C(F)(F)F` (stereo not drawn), the negative-log IC50 (pIC50) in [16] was 4.10; in data set [17], 4.31.
With `Cc1ccccc1C1=NN(C(=O)Cc2ccccc2)C(O)(C(F)(F)F)C1` (stereo not drawn), the figures for the inhibition (in data set [4]; in the data set with MDA-MB-231) were 50% and below 10%, respectively.
Take `Cc1ccccc1C1(O)CC(C(F)(F)F)=NN1C(=O)c1ccccc1` (stereo not drawn): the values for the inhibition (in data set [1]; in the data set with MDA-MB-231) were 20% and below 10%, respectively.
In the case of `Cc1nnsc1C(=O)Nc1ccc(-n2nc(C(F)(F)F)cc2C(F)(F)F)cc1`, in data set [18], the pIC50 is 8.00.
Take `O=C(Cc1ccccc1)N1N=C(c2cccc(NC(=O)C(F)(F)F)c2)CC1(O)C(F)(F)F` (stereo not drawn): the inhibition in data set [4] was 60%; in the data set with MDA-MB-231, below 10%.
Turning to `CC1=C(c2cnc(NC(=O)c3c(F)cccc3F)cn2)CN(c2ncc(C)s2)CC1`, in [19], the negative logarithm of the IC50 (pIC50) is 6.40.
Turning to `CS(=O)(=O)Nc1cccc(C2=NN(C(=O)Cc3ccccc3)C(O)(C(F)(F)F)C2)c1` (stereo not drawn), the inhibition was 20% in [4] and below 10% with MDA-MB-231.

Source of the values: ChEMBL document CHEMBL4118190, “An SAR study of hydroxy-trifluoromethylpyrazolines as inhibitors of Orai1-mediated store operated Ca2+ entry in MDA-MB-231 breast cancer cells using a convenient Fluorescence Imaging Plate Reader assay” (Bioorg Med Chem, 2018).
